Measured values from different studies.
Each line is one published result; the experiments were not run side by side.
SLC22A1: Solute carrier family 22 member 1 (SLC22A1, Homo sapiens, UniProt O15245)

| SMILES | target or system | assay | system | setting | endpoint | result |
| --- | --- | --- | --- | --- | --- | --- |
| COc1cc(OC)c2c(=O)cc(-c3ccc(Br)cc3)oc2c1-c1c(OC)cc(OC)c2c(=O)cc(-c3ccc(Br)cc3)oc12 | HS27 | cell growth or viability, MTT | – | 24 h | CC50 | > 200 µM |
| CC(C)CN1C[C@H]2CC[C@@H]3[C@]4(C)COC(C)(C)O[C@@H]4CC[C@@]3(C)[C@@H]2C[C@@H]1C1=CCOC1=O | MRC5 | cell growth or viability, ATP luminescence | – | 25 µM, 72 h | cell death | -4.1% |
| CN(CCC(=O)O)C(=O)c1ccc2c(c1)CC[C@@H]1[C@@H]2CC[C@]2(C)C(c3cncc(F)c3)=CC[C@@H]12 | UDP-glucuronosyltransferase 2B4 (UGT2B4, Homo sapiens, UniProt P06133) | enzyme activity, inhibitor | – | – | IC50 | > 30 µM |
| O=C(O)CSc1nnc(Br)n1-c1ccc(C2CC2)c2ccccc12 | SLC22A1 | transporter uptake, inhibitor | MDCK-II | 3 µM, 5 min | inhibition | 36% |
| COc1ccc(-c2cc(=O)c3c(OC)cc(OC)cc3o2)cc1 | HS27 | cell growth or viability, MTT | – | 24 h | CC50 | > 200 µM |
| Oc1c(-n2ccnn2)cnn1-c1cc(N2CCOCC2)ncn1 | – | – | female monkey, plasma | oral, 1 mg/kg | bioavailability | 61% |
| COc1ccc(CN2C[C@H]3CC[C@@H]4[C@](C)(COC(C)=O)[C@H](OC(C)=O)CC[C@@]4(C)[C@@H]3C[C@@H]2C2=CCOC2=O)cc1 | MRC5 | cell growth or viability, ATP luminescence | – | 25 µM, 72 h | cell death | 56.4% |
| CCCCOC(=O)N1CCN(C(=O)[C@H](CP(=O)(O)O)NC(=O)c2cc(N3CC[C@H](OC)C3)nc(-c3ccccc3)n2)CC1 | – | – | human, plasma | subcutaneous, 16 mg, 24 h, single dose | concentration | 2.1 ng/mL |
| C=CCn1c(=O)c2cnc(Nc3ccc(N4CCN(C)CC4)cc3)nc2n1-c1cccc(C(C)(C)O)n1 | – | – | human, plasma | oral, 175 mg, 8 h, single dose | concentration | 0.213 µM |
| COc1ccc(CN2C[C@H]3CC[C@@H]4[C@](C)(CO)[C@H](O)CC[C@@]4(C)[C@@H]3C[C@@H]2C2=CCOC2=O)cc1 | MRC5 | cell growth or viability, ATP luminescence | – | 25 µM, 72 h | cell death | -1.8% |
| CN(C(=O)n1cnc(-c2ccc[n+]([O-])c2)c1)C1CCCCC1 | SLC22A1 | transporter uptake, inhibitor | CHO | 1 µg/mL | inhibition | 13% |
| COc1cc(OC)c2c(=O)cc(-c3ccccc3Br)oc2c1 | HS27 | cell growth or viability, MTT | – | 24 h | CC50 | > 200 µM |
